IMP-1 inhibitor – IMP-1 metallo-beta-lactamase inhibitors, primary screen, biochemical, epi-absorbance readout, Pseudomonas aeruginosa enzyme | purified IMP-1, nitrocefin hydrolysis, epi-absorbance fluorescence | metallo-beta-lactamase IMP-1 (Pseudomonas aeruginosa) | actives 0.45% (n = 290,000) | inhibition, % at 5.6 µM;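 active means inhibition above the mean plus 3 SD of all compounds in the same screening run, cut at about 4.5% in these data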;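 further: 0% = IMP-1 with DMSO and 100% = DMSO wells lacking enzyme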
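System – purified recombinant IMP-1 beta-lactamase · Input – IMP-1 dispensed at 0.2 nM · Timing – 15 min preincubation plus 25 min reaction at 25 °C · Signal – Epi-absorbance fluorescence, 480 nm excitation, 530 nm emission · Measure – percent IMP-1 inhibition derived from blank-referenced optical density · Controls – Enzyme-plus-DMSO low control, enzyme-free DMSO high control · Replication – singlicate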
ANO1 block – TMEM16A chloride channel inhibitors, primary screen, cell-based, HTS. Anoctamin-1 (Mus musculus), Q8BHY3. HEK293 TMEM16A/YFP iodide influx fluorescence, ionomycin. normalized B-score (activity score, 25-100; higher = stronger inhibition) at 10 µM. actives 1.2% (n = 310,000). AID 588511, 2011;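 active means ratio plate-corrected score three or more library SD toward inhibition, starting fluorescence score within five deviations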;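 further: score derived from kinetic fluorescence span divided by baseline fluorescence per well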
ANO1 activ – TMEM16A chloride channel activators or potentiators, primary screen, cell-based, HTS | Anoctamin-1 (Mus musculus), Q8BHY3 | AID 623877, 2012 | HEK293 TMEM16A/YFP-H148Q/I152L, iodide quench fluorescence; hits give low values | B-score at 10 µM | actives 0.3% (n = 340,000);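 active means fluorescence-ratio B-score plate-corrected deviation score at least 3 library SD below zero, with starting fluorescence score within 5 deviations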;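 further: channel opened by trigger with iodide after compound preincubation; score built on the fluorescence ratio of max minus min over baseline; more negative score means more quench and so TMEM16A activation or potentiation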
CHT allo act – CHT positive allosteric modulators, primary screen, cell-based, membrane potential dye, choline EC20; High affinity choline transporter 1 (Homo sapiens), Q9GZV3; CHT-expressing cells; hits give high values; LV-AA mutant CHT in HEK293 cells; actives 0.49% (n = 310,000); B-score at 10 µM; AID 488977, 2010;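 active means initial fluorescence not abnormally high and integrated response B-score, plate-corrected, over 3 SD above library mean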
Target sequence (Q9GZV3 whole entry, looked up): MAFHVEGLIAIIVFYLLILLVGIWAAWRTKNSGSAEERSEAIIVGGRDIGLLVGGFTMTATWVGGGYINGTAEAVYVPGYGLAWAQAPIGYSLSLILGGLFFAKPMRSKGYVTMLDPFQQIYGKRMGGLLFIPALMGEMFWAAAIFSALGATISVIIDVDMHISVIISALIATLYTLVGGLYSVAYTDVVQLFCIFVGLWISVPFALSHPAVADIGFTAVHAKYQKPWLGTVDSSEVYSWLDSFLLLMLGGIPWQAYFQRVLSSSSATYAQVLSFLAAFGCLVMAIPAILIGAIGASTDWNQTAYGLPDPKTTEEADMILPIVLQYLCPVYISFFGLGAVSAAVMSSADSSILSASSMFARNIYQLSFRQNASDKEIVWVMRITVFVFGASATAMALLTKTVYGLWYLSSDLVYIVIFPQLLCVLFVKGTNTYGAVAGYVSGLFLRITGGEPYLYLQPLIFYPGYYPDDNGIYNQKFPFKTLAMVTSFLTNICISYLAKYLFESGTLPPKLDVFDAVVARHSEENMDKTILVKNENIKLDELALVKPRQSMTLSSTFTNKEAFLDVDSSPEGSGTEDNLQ
CHT inh – inhibitors of human choline transporter CHT; High affinity choline transporter 1 (Homo sapiens), Q9GZV3; CHT-expressing cells, membrane potential dye, choline response; hits give low values; B-score at 10 µM; actives 0.86% (n = 310,000); AID 488975, 2010;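 active means B-score over 3 SD under the library average, and starting fluorescence ratio not unusually high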;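 further: choline stimulus applied at its EC90 after an EC20 pre-addition; B-score computed on integrated fluorescence ratio after choline addition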
VIM-2 inh – VIM-2 metallo-beta-lactamase inhibitors, primary screen, biochemical, epi-absorbance readout, Pseudomonas aeruginosa enzyme; inhibition, % at 5.6 µM; actives 0.89% (n = 290,000); purified VIM-2, nitrocefin hydrolysis, epi-absorbance fluorescence;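 active means inhibition above the mean of all tested compounds plus 3 SD, cutoff set per screening run, cut at about 7.5% in these data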;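 further: red hydrolysis product quenches plate fluorescence so inhibitors raise well fluorescence; 0% = enzyme with DMSO and 100% = DMSO without enzyme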
CHT block conf – CHT inhibitors, confirmation, cell-based, membrane potential dye, duplicate | CHT activity remaining % of control (hits give low values), % at 10 µM | CHT-expressing cells, choline membrane potential dye; LV-to-AA substituted CHT, HEK293 cells | actives 70% (n = 2,400) | shares compounds with CHT inh | AID 493221, 2011;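 active means choline transporter activity left, mean of duplicates at 10 µM, below buffer-only control mean minus 3 SD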;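 further: depolarization triggered by choline at its EC90 following an EC20 pre-addition; 0% = hemicholinium-3 full block and 100% = buffer-only control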
HEK293 CHT ctr – membrane potential effects in parental HEK293, counter-screen for CHT inhibitor project, cell-based, membrane potential dye; choline response; active = decrease or increase beyond buffer ±3SD; shares compounds with CHT inh; membrane potential ratio readout (active if shifted either direction beyond buffer ±3SD; no single direction) at 10 µM; AID 493222, 2011; actives 4% (n = 2,400);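 further: parental cells lack the transporter so any hit is non-specific; ratio is peak minus trough fluorescence over baseline after EC90 choline challenge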
The depositor's hits bear a star; i = inactive; nt = not tested or not shown. Most compounds without a hit are left out; they make up all but 3.4% or so of the library.

SMILES	IMP-1 inhibitor	ANO1 block	ANO1 activ	CHT allo act	CHT inh	VIM-2 inh	CHT block conf	HEK293 CHT ctr
CCCc1cc(C(=O)NNC(=S)NC(C)c2ccccc2)cs1 (configuration not stated)	-2.8	i	i	i	-6.19*	-3.2	18.0%*	i
CCOc1cc2[nH]c(=S)n(Cc3ccc(C(=O)NCCN(CC)CC)cc3)c(=O)c2cc1OCC	-4.1	i	i	i	i	-3.4	nt	nt
CCOc1ccc2c(c1)C(N(CCN1CCOCC1)C(=O)Nc1ccccc1)CC(C)(C)O2 (configuration not stated)	-2.1	i	i	i	i	-3.1	nt	nt
COc1ccc(NC(=O)CSc2nnc(-c3cc(C)[nH]n3)n2N)cc1	-1.5	i	i	i	i	-0.8	nt	nt
N#CC12CCCCC1CC1CCCCC1(C#N)N2CCO (configuration not stated)	-1.1	i	i	i	-5.74*	2.1	i	i
CC(OC(=O)c1cccc([N+](=O)[O-])c1)C(=O)NCc1ccc2c(c1)OCO2 (configuration not stated)	-2.6	i	i	i	i	-1.8	nt	nt
O=C(Nc1cc(C(F)(F)F)ccc1-n1cncn1)c1ccc([N+](=O)[O-])o1	nt	i	i	i	-6.12*	nt	32.6%*	i
C=CCNC(=O)C1CC2Cn3c(nc4cc(Cl)c(Cl)cc43)C2N1C (configuration not stated)	nt	i	i	i	i	nt	nt	nt
Cc1c(NCc2cc(Cl)cc(Cl)c2O)c(=O)n(-c2ccccc2)n1C	-1.4	i	i	i	-5.01*	-2.8	i	i
N#Cc1nc(Cc2cccc3ccccc23)oc1N1CCOCC1	-4.2	i	i	i	-5.33*	-0.1	58.9%*	i
S=c1[nH]nc(-c2ccccn2)n1/N=C/c1cccc(Cl)c1	0.0	i	i	i	-5.72*	-0.4	i	i
CCCC(=O)N1CCN(c2ccc(NC(=O)c3ccc4c(c3)OCCO4)cc2)CC1	-1.6	i	i	i	i	-2.0	nt	nt
C=CCOc1ccccc1CNCc1ccc(F)cc1	1.5	i	i	i	-7.55*	0.0	26.2%*	-13.9*
Cc1cc(NS(=O)(=O)c2ccc(NC(=O)/C=C/c3c(F)cccc3Cl)cc2)nc(C)n1	-0.6	i	i	i	-5.68*	-2.7	31.2%*	i
O=c1c2ccccc2nnn1Cc1ccc(Br)cc1	-0.8	i	i	i	i	-2.1	nt	nt
C=CCSc1nnc2c(n1)OC(C)=Nc1ccc(Br)cc1-2	-2.5	i	i	i	i	-1.6	nt	nt
CCCc1nnc(NC(=O)c2nc(S(=O)(=O)Cc3cccc(C)c3)ncc2Cl)s1	-1.0	i	i	i	-5.2*	-3.3	29.7%*	i
C=CCOC(=O)C1=C[C@H](c2cn(C(C)=O)c3ccccc23)C[C@H](OCCCCO)O1	-0.9	i	i	i	i	0.2	nt	nt
CCOC(=O)C1CCCN(C(=O)c2cc(=O)c3ccccc3o2)C1 (configuration not stated)	-2.5	i	i	i	i	-1.3	nt	nt
O=C(N/N=C/C1CC=CCC1)c1cc(-c2cccnc2)nc2ccccc12 (configuration not stated)	-2.5	i	i	i	-10.6*	-1.7	14.2%*	i
O=[N+]([O-])c1c(Nc2cccc(O)c2)cc(Cl)c2nonc12	-2.5	25*	-10.7*	i	-7.35*	7.6	27.5%*	i
CCOC(=O)C(Cc1ccccc1)NC(=O)CCCC(=O)c1ccccc1 (configuration not stated)	-3.3	i	i	i	-5.91*	-3.4	45.4%*	i
O=C1CCc2ccc(NS(=O)(=O)c3ccc(F)cc3)cc2N1	-1.8	i	i	i	i	-2.8	nt	nt
CCCN(c1ccccc1C(=O)O)S(=O)(=O)c1ccc2c(c1)n(C)c(=O)n2C	-1.8	i	i	i	i	-0.5	nt	nt
Cc1ccc(/C=C(\C#N)C(=O)Nc2c(C)cccc2C)s1	-5.3	i	i	i	i	-4.6	nt	nt
SMILES	IMP-1 inhibitor	ANO1 block	ANO1 activ	CHT allo act	CHT inh	VIM-2 inh	CHT block conf	HEK293 CHT ctr
Cc1cc(C)c2nc(N3CCCN(C(=O)c4cnccn4)CC3)c(C#N)cc2c1	0.3	i	i	i	-5.2*	-2.6	37.8%*	i
CC1(C)CCCN(C(=O)c2ccc3c(c2NCCO)C(=O)c2ccccc2C3=O)C1	-3.3	i	i	i	-7.18*	-1.1	41.9%*	2.56*
Cc1cccc(OCCC(=O)Nc2ccc(S(=O)(=O)N3CCCC3)cc2)c1	-1.9	i	i	i	i	-2.6	nt	nt
Cc1ccc(NC(=O)CN(C)C(=O)c2cccc(S(=O)(=O)NCc3ccco3)c2)cc1	nt	nt	i	nt	nt	nt	nt	nt
O=C(O)CSc1cc(C(=O)c2cc(F)ccc2O)cn2c(=O)c3c(-c4ccccc4)csc3nc12	-3.3	i	i	i	-6.99*	-4.0	26.1%*	i
Cc1cc(C)c2c(n1)nn1c(N3CCN(c4ccccc4)CC3)cc(C)nc21	-1.7	i	i	i	i	0.2	nt	nt
CC(SCc1ccccc1)C(=O)Nc1ccc(F)cc1 (configuration not stated)	-1.0	i	i	i	i	0.8	nt	nt
CCCCN1CCc2c1nc1ccc(Br)cc1c2N	-3.9	i	i	i	-5.56*	0.3	50.7%*	i
Nc1ccc(C(=O)N2CCN(S(=O)(=O)c3ccc4c(c3)OCCCO4)CC2)cc1[N+](=O)[O-]	nt	nt	i	nt	nt	nt	nt	nt
CCCc1nc(NCc2ccccc2)c(C#N)c2c1CCCC2	-3.8	i	i	i	i	-5.0	nt	nt
Cc1cc2[nH]c(=O)c(=O)[nH]c2cc1S(=O)(=O)Nc1cccc(C)c1C	-2.3	i	i	i	i	1.1	nt	nt
COc1ccccc1CN1C(=O)[C@@H]2C(CCC(N)=O)NC3(C(=O)Nc4c3ccc(Cl)c4C)[C@@H]2C1=O (some centres not stated)	-0.3	i	i	i	-6.08*	0.8	60.6%*	i
Cc1nn(S(=O)(=O)c2ccc(F)cc2)c(C)c1S(=O)(=O)N1CCOCC1	-2.2	i	i	i	i	-3.1	nt	nt

Assay outcomes deposited in PubChem BioAssay by several laboratories.
